Assay [1] concerns the target Receptor-interacting serine/threonine-protein kinase 2 (Homo sapiens) (UniProt O43353). The experiment in a line: Competitive binding affinity to RIPK2 (unknown origin) at 10 uM in presence of ATP relative to control. The method, boiled down:
(§1)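 In vitro ATP-site competition binding assay across a diverse panel of 128 kinases, with compound tested at a single concentration. Kinase selectivity scores (S15) were calculated from the panel profiles.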

Assay [2] deals with T1, Ephrin type-A receptor 8 (Homo sapiens) (UniProt P29322).
T1 sequence (whole entry): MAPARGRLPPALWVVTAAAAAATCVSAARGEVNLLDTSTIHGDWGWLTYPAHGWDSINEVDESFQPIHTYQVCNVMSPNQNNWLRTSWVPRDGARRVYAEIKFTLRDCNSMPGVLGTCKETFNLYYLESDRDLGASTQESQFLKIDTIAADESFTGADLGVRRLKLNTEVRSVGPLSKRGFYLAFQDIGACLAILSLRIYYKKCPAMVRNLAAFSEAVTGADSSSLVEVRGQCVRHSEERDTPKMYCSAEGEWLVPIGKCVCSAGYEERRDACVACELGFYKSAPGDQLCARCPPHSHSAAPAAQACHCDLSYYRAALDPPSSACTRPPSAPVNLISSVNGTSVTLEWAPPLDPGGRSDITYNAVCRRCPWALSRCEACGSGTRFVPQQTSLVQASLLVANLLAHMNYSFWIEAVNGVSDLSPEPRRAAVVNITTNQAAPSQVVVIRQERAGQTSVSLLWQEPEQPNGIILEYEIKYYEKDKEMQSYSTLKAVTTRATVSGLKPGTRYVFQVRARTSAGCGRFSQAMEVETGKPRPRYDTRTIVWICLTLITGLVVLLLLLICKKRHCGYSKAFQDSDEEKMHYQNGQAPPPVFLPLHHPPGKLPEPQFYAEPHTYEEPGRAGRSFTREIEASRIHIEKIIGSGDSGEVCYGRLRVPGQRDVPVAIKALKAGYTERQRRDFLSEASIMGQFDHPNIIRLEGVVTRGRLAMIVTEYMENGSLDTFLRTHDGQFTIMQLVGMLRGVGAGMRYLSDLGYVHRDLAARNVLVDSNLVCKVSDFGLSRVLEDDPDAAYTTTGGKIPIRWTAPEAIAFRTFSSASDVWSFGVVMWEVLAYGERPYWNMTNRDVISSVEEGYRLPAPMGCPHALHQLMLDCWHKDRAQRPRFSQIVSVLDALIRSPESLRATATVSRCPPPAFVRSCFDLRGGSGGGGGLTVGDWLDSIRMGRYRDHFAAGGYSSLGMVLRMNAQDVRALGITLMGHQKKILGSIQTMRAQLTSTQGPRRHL
As to the kind of experiment: Competitive binding affinity to EPHA8 (unknown origin) at 10 uM in presence of ATP relative to control. The method, boiled down:
(§2)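 In vitro ATP-site competition binding assay, part of profiling against a diverse panel of 128 kinases. Each compound was tested at a single concentration of 10 µM. Kinome selectivity was summarized as S15 selectivity scores.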

Assay [3] deals with Mitogen-activated protein kinase kinase kinase kinase 5 (Homo sapiens) (UniProt Q9Y4K4). As to the kind of experiment: Competitive binding affinity to MAP4K5 (unknown origin) at 10 uM in presence of ATP relative to control. The method, boiled down: as §2
Assay [4] addresses Ribosomal protein S6 kinase alpha-2 (Homo sapiens) (UniProt Q15349). The experiment in a line: Competitive binding affinity to RPS6KA2 kinase domain 1 (unknown origin) at 10 uM in presence of ATP relative to control. The method, boiled down:
(§3)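 In vitro ATP-site competition binding assay across a diverse panel of 128 kinases, with each compound tested at a single concentration. Kinase binding is expressed relative to control.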

Assay [5] addresses Ephrin type-A receptor 4 (Homo sapiens) (UniProt P54764). As to the kind of experiment: Competitive binding affinity to EPHA4 (unknown origin) at 10 uM in presence of ATP relative to control. The method, boiled down: as §2
The target in assay [6] is T2, Mitogen-activated protein kinase 12 (Homo sapiens) (UniProt P53778).
T2 sequence (whole entry): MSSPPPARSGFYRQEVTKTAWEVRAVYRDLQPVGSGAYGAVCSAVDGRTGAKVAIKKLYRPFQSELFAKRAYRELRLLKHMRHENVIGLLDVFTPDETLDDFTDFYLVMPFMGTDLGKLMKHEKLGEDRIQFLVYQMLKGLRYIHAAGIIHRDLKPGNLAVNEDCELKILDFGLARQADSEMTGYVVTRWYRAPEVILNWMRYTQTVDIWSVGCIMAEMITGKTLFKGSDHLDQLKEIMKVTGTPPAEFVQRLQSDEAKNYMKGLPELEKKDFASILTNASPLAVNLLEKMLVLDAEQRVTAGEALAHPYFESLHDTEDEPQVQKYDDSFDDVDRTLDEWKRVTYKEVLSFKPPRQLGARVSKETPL
The experiment in a line: Competitive binding affinity to p38-gamma (unknown origin) at 10 uM in presence of ATP relative to control. The method, boiled down:
as §1

Assay [7] deals with T3, Dual specificity protein kinase TTK (Homo sapiens) (UniProt P33981).
T3 sequence (whole entry): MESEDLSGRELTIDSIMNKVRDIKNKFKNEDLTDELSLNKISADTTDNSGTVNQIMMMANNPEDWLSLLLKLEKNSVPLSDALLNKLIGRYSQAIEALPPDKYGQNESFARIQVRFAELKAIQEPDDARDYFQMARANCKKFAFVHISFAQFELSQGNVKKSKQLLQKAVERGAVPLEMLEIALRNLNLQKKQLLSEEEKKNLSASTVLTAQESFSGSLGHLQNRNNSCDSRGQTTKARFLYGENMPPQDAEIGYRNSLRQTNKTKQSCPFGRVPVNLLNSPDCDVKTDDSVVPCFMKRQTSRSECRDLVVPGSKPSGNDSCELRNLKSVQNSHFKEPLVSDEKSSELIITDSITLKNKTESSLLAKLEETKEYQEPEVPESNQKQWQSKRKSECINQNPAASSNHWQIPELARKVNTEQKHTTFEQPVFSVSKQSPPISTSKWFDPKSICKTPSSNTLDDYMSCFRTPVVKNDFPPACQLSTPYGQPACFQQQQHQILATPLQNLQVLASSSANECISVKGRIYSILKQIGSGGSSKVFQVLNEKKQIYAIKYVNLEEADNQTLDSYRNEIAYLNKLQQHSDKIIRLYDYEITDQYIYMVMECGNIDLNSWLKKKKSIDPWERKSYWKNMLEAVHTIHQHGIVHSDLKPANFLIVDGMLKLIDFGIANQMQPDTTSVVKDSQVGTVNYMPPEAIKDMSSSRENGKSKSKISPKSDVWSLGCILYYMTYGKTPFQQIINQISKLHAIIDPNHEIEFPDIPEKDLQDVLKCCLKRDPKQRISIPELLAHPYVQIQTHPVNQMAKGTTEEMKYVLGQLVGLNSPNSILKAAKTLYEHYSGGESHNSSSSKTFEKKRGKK
As to the kind of experiment: Competitive binding affinity to TTK (unknown origin) at 10 uM in presence of ATP relative to control. The method, boiled down:
as §3

The target of assay [8] is Casein kinase I isoform epsilon (Homo sapiens) (UniProt P49674). The experiment in a line: Competitive binding affinity to CSNK1E (unknown origin) at 10 uM in presence of ATP relative to control.
Assay [9] addresses Serine/threonine-protein kinase 16 (Homo sapiens, UniProt O75716). The experiment in a line: Competitive binding affinity to STK16 (unknown origin) at 10 uM in presence of ATP relative to control. The method, boiled down:
as §1

Molecules are shown by their SMILES.

Chain of Serine/threonine-protein kinase 16 (O75716 whole entry): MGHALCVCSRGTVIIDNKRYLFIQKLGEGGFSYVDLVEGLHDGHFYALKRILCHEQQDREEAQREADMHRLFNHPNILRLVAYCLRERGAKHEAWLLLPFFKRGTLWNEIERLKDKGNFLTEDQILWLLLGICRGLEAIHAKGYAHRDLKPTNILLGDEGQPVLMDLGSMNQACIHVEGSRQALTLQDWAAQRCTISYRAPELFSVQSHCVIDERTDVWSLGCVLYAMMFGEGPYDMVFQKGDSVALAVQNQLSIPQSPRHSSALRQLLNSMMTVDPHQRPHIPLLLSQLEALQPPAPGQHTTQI
Chain of Ribosomal protein S6 kinase alpha-2 (Homo sapiens) (Q15349 whole entry, the tested form may be a part): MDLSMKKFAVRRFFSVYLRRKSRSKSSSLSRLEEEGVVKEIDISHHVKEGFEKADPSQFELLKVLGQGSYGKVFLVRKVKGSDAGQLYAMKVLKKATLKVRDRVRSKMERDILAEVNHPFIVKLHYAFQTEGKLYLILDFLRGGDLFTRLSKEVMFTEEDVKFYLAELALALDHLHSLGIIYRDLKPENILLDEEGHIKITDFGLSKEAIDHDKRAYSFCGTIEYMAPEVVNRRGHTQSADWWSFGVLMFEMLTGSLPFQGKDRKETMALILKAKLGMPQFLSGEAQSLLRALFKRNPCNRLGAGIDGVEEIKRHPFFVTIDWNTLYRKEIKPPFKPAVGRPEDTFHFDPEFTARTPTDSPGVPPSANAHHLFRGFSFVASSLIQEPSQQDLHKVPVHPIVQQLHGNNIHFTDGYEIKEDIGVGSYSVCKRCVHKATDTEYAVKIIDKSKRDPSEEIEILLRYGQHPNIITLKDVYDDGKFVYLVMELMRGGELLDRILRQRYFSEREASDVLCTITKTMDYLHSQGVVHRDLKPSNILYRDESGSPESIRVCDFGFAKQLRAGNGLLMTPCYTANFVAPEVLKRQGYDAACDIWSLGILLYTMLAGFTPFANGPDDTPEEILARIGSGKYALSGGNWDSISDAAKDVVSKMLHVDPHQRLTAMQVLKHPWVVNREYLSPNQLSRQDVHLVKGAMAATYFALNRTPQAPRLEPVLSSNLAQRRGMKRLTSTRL
Chain of Casein kinase I isoform epsilon (Homo sapiens) (P49674 whole entry, looked up, canonical isoform): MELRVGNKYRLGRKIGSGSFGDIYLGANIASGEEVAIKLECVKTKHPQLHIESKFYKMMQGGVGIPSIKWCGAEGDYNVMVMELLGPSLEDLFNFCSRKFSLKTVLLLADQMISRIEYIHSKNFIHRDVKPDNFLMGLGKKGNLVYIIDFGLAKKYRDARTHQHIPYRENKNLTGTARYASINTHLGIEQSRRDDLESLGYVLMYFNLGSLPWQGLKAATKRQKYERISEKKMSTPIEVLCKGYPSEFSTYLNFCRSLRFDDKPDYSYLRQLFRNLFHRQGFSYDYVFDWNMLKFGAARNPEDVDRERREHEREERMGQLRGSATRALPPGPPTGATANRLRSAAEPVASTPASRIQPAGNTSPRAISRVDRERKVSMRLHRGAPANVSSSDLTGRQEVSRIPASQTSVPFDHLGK
Chain of Ephrin type-A receptor 4 (Homo sapiens) (P54764 whole entry): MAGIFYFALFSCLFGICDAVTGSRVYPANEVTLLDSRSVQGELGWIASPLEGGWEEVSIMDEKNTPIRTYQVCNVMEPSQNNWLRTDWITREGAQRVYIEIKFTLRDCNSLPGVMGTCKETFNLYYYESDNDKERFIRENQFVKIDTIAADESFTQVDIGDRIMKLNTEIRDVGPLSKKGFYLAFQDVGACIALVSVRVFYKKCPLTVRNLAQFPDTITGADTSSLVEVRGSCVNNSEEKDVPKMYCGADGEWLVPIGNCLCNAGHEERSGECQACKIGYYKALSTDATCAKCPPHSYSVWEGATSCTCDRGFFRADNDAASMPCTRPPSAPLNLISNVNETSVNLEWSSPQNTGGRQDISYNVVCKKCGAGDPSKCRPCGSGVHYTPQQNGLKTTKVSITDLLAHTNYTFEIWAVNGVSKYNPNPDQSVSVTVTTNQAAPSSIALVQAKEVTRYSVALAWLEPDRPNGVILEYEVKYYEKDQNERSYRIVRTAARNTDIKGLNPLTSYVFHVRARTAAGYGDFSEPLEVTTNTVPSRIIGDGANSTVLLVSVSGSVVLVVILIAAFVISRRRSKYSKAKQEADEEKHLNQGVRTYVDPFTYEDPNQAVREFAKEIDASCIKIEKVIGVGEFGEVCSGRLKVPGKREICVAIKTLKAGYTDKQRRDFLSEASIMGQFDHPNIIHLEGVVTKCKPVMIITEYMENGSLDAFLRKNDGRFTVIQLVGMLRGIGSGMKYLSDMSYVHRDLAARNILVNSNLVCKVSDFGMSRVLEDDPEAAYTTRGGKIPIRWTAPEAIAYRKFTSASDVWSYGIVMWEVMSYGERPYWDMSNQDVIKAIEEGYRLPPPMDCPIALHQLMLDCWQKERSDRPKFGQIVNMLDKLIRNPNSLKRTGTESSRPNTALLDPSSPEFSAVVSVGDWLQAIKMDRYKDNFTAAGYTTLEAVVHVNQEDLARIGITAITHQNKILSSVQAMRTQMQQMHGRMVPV
Chain of Receptor-interacting serine/threonine-protein kinase 2 (Homo sapiens) (O43353 whole entry): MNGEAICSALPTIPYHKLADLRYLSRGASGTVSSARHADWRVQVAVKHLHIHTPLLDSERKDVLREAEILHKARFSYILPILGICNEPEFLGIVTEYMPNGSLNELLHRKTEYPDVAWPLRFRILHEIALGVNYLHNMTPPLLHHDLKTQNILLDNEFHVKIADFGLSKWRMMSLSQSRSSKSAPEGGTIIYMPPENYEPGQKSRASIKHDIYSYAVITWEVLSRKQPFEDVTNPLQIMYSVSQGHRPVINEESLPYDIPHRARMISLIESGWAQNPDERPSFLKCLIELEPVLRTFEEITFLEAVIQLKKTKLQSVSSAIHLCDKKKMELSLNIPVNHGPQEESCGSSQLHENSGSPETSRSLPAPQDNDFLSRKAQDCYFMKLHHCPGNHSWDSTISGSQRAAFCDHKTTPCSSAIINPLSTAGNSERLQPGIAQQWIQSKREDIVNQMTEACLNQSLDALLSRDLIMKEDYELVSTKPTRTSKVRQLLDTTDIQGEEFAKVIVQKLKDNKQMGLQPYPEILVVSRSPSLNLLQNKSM
Chain of Mitogen-activated protein kinase kinase kinase kinase 5 (Homo sapiens) (Q9Y4K4 whole entry, looked up, the tested form may be a part): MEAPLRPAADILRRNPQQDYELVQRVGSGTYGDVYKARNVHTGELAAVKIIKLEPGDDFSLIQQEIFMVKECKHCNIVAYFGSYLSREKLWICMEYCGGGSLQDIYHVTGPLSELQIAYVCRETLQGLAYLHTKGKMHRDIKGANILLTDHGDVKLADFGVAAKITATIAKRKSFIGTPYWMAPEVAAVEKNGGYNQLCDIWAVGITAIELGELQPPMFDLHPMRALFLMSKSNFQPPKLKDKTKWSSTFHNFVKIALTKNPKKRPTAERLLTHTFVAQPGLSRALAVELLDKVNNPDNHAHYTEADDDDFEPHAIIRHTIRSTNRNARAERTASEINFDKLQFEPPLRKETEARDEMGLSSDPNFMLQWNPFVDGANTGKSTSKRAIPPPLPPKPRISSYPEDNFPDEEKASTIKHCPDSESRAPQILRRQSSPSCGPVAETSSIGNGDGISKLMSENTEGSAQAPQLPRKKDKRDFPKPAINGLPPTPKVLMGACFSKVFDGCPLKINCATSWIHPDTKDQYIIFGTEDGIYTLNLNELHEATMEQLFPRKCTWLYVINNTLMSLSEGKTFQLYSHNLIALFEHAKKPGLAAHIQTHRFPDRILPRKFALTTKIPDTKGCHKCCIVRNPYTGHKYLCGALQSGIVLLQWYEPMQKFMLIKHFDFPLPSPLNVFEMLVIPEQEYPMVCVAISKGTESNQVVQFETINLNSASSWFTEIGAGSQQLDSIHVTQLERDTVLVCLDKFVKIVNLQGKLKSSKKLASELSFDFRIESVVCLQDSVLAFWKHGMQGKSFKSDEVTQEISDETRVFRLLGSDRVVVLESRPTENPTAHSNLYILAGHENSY

With `O[C@H]1CC[C@H](Nc2nccc(-n3ccc4ccccc43)n2)CC1`, the inhibition in assay [1], in assay [2], in assay [3], in assay [4], in assay [5] and in [6] was less than 50% in each case. Besides, the inhibition (usually the drop in the measured response relative to a control, in per cent) in [7] was 84%; in assay [8] it was 85%; in assay [9], less than 50%.

Consider `O[C@H]1CC[C@H](Nc2nccc(-n3nnc4ccccc43)n2)CC1`, for which the inhibition is 66% in assay [1]; less than 50% in assay [2]; less than 50% in [3]; 95% in assay [4]; less than 50% in [5]; 96% in assay [6]. For the same compound, the figures for the inhibition in assay [7], in assay [8] and in assay [9] were 99%, 100% and less than 50%, respectively.

For `CS(=O)(=O)CCCOc1cccc2c1ccn2-c1ccnc(N[C@H]2CC[C@H](C(=O)N3CCC(O)CC3)CC2)n1`, the inhibition in assay [7] and in assay [9] was more than 85% in each case.

As to `O=C([C@H]1CC[C@H](Nc2nccc(-n3nnc4ccccc43)n2)CC1)N1CCOCC1`, the inhibition in [1] is less than 50%; in assay [2], less than 50%; in assay [3], less than 50%; in assay [4] it was 100%; in assay [5], less than 50%; in assay [6] it was less than 50%. The inhibition in [7] was determined as 98%; in assay [8] it was 95%; in assay [9], 93%.

Turning to `O[C@H]1CC[C@H](Nc2nccc(-n3ncc4ccccc43)n2)CC1`, the inhibition was less than 50% in assay [1]; less than 50% in assay [2]; less than 50% in assay [3]; 73% in [4]; less than 50% in assay [5]; less than 50% in assay [6]. In addition, the inhibition was 100% in [7], 94% in assay [8] and 81% in assay [9].

For the compound `O[C@H]1CC[C@H](Nc2nccc(-c3n[nH]c4ccccc34)n2)CC1`, the inhibition is less than 50% in assay [1]; less than 50% in [2]; 99% in assay [3]; 99% in assay [4]; less than 50% in [5]; less than 50% in [6]. In addition, the inhibition in assay [7], in [8] and in assay [9] was 100% in each case.

`N[C@H]1CC[C@H](Nc2nccc(-n3nnc4ccccc43)n2)CC1`: the inhibition in [1] is less than 50%; in assay [2], less than 50%; in assay [3], less than 50%; in assay [4] it was 91%; in assay [5] it was less than 50%; in assay [6], less than 50%. Further, the inhibition was found to be 96% in [7], 100% in assay [8] and 83% in assay [9].
